Source: PubChem (several laboratories)
Shown are actives, neighbours in structure and some others; about 7.9% of the full set was active somewhere.
SF1 activator – activators of human SF-1, primary screen, cell-based, CHO-K1, Gal4-SF-1 LBD, luciferase luminescence; 65,000 tested, 1.9% active; Steroidogenic factor 1 (Homo sapiens), Q13285; CHO-K1 Gal4-SF-1 LBD luciferase reporter; % increase over DMSO SF-1-specific signal; activation, % at 10 µM; AID 522, 2006;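 active means activation above the mean activation of all tested compounds plus 3 SD, cut at about 50% in these data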
Target sequence (Q13285 whole entry, looked up, the tested form may be a part): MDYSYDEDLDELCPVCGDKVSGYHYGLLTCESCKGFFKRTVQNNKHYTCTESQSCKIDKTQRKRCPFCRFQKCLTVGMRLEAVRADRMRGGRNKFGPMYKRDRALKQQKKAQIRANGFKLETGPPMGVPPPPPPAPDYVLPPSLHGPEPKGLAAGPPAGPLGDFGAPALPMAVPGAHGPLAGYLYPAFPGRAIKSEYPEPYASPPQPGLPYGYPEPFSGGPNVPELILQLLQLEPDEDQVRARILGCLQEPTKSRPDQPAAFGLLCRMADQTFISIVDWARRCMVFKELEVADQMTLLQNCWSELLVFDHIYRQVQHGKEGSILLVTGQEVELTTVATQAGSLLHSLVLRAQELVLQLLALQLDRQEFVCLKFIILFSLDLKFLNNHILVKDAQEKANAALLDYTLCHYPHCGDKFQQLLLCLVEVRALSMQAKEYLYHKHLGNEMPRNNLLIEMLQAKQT
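Material: CHO-K1 cells with Gal4–hSF-1 LBD chimera plus Gal4-driven luciferase / Input: 4,000 CHO-K1 cells per well / Incubation: compound exposure 20 h at 37 °C / Signal: luminescence read 15 min after SteadyLite luciferase reagent, after room-temperature equilibration / Read-out: percent activation versus DMSO / Benchmarks: DMSO negative control and −SF1 background wells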
D1 mod – D1 CRE-luciferase signal change, two-sided – cell-based, HEK293 D1, dopamine EC30, D1 allosteric modulator project, primary screen | D(1A) dopamine receptor (Homo sapiens), P21728 | dopamine EC30 potentiation; actives deviate in either direction | B-score at 10 µM | 58,000 tested, 5.9% active;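 active means luminescence count or its row- and column-corrected plate score outside the 99.7% band of the plate's sample wells, on either side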
RORA act – activators of orphan receptor RORA, primary screen, cell-based, luminescence. CHO-K1 Gal4-RORA LBD luciferase reporter; percent increase over mock-subtracted basal signal. activation, % at 10 µM. Nuclear receptor ROR-alpha (Homo sapiens), P35398. 65,000 tested, 1.5% active;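 active means activation above the mean of all tested compounds plus 3 SD, cut at about 49% in these data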;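 further: 0% = DMSO-treated RORA cells and 100% = added signal equal to DMSO minus mock-transfected cells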
JNK3 inh – JNK3 kinase activity inhibitors, primary screen, biochemical, human, purified enzyme; Mitogen-activated protein kinase 10 (Homo sapiens), P53779; 60,000 tested, 0.61% active; inhibition, % at 8 µM; AID 746, 2007; HTS; in the data active means inhibition above about 17%;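 further: 0% = DMSO and 100% = reference inhibitor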
HEK293 NFkB inh – inhibitors of PMA/ionomycin-induced NF-kB reporter, primary screen, antigen receptor NF-kB inhibitor project, cell-based, HEK-293 luciferase reporter, luminescence; HEK-293 NF-kB luciferase reporter; inhibition, % at 3 µM; 62,000 tested, 0.21% active;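 active means inhibition above the mean of all tested compounds plus 3 SD, cut at about 40% in these data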;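 further: 0% = stimulated DMSO wells and 100% = 10 µM reference inhibitor 5653914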
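Material: HEK-293 cells with stable firefly luciferase reporter driven by four HIV NF-kB elements / Also added: PMA plus ionomycin mix as NF-kB-activating stimulus / Compound dosing: 3 µM once, 0.30% DMSO / Times: 1 h pretreatment, 16 h stimulation, 37 °C / Signal: luminescence / Evaluation: per-plate % inhibition versus controls / Benchmarks: DMSO and 10 µM reference inhibitor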
D1 PAM confirm – D1 receptor positive allosteric modulators, retest, confirmation, cell-based, HEK293 D1, CRE-luciferase, duplicate | shares compounds with D1 mod | 2,200 tested, 88% active | dopamine EC30 potentiation; stronger effect = higher value | AID 642, 2007 | luminescence at 10 µM;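 active means luminescence in either of two replicates above the same-plate mean plus 3 SD of the low-dose dopamine control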
D1 ag no DA – D1 receptor agonism without dopamine, confirmation, mechanism study for D1 allosteric modulator project, cell-based, HEK293 D1, CRE-luciferase, secondary assay 1 | luminescence at 10 µM | AID 646, 2007 | luminescence, no dopamine; stronger effect = higher value | 1,900 tested, 0.8% active | shares compounds with D1 mod; in the data active means luminescence above about 3900
Isoprot counter – alters isoproterenol CRE-luciferase response in HEK293 cells. HEK293 D1 CRE-luciferase, isoproterenol EC30 counter-screen. shares compounds with D1 mod. 2,200 tested, 63% active. calls only at 10 µM;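 active means luminescence in either replicate above plate mean of wells with a partly effective reference agonist dose plus 3 SD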;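 further: isoproterenol raises cAMP through native beta-adrenoceptor Gs so signal bypasses D1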
* marks the source's active call; other numbers are inactive results; i = inactive; / = no result given; + = active, no number.

SMILES	SF1 activator	D1 mod	RORA act	JNK3 inh	HEK293 NFkB inh	D1 PAM confirm	D1 ag no DA	Isoprot counter
N#Cc1ccc(-c2ccc(OCC(O)Cn3nnc4ccccc43)cc2)cc1 (stereo not given)	-16	/	0	5	/	/	/	/
O=C(Cn1c(=O)[nH]c2ccsc2c1=O)NC1CCCCCC1	8	-0.075	-8	/	10	/	/	/
N#CCCN(C1CCCCC1)S(=O)(=O)CCOc1ccccc1	13	-0.0058	6	5	11	/	/	/
COc1cc(-c2nn3c(-c4ccccc4)nnc3s2)cc(OC)c1OC	14	3.3*	-17	6	3	14804*	1764	+
O=C(COc1ccccc1)NCc1nnc(SCC(=O)Nc2nccs2)n1-c1ccccc1	-7	3.9*	15	1	1	7240	1652	i
COc1ccc(/C=N/n2c(N)nc3ccccc32)cc1OC	12	9.5*	22	48*	16	21348*	1544	+
CCC(C)Sc1nc2c(cnn2-c2ccccc2)c(=O)[nH]1 (stereo not given)	18	12*	-8	-5	13	13072*	1680	+
N#Cc1c(N)sc(=S)c2c1CCCC2	2	/	-20	5	21	/	/	/
COC(=O)c1ccc2c(c1)S(=O)(=O)NC(=NCc1ccco1)S2	9	-2.4	-10	7	4	/	/	/
Cc1ccc2c(c1)-c1cc(C)nn1C(c1sccc1C)N2 (stereo not given)	6	2.2	-1	0	-3	/	/	/
CCOC(=O)C1=C(NC(=O)c2ccc(Br)o2)Nc2ccccc2N=C1	-25	19*	-3	3	10	24204*	1580	+
COc1ccc(-c2cc(C(=O)NCc3ccc(Cl)cc3)no2)cc1OC	2	1.6	1	-5	15	/	/	/
COc1ccc(-c2nnc(COc3ccc4ccccc4c3)o2)cc1OC	/	4.9*	/	/	/	20456*	1420	+
CCc1cc2c3c(c(=O)oc2cc1O)CCCC3	8	2.3	-1	8	5	/	/	/
Cc1cc(-c2cccs2)c2c(n1)sc1c(=O)[nH]c(=O)[nH]c12	13	9.9*	-2	-8	-13	13116*	1580	i
CCc1nc(NCc2ccco2)c2oc3ccccc3c2n1	-10	13*	-8	/	11	3596	/	i
COc1ccc(CCNC(=O)c2cnc3n(c2=O)CCS3)cc1OC	-6	4.7*	15	-3	15	9460*	1716	+
CCOC(=O)c1c(NC(=O)c2nn(CC)cc2Br)c(C#N)cn1-c1ccccc1	1	6.7*	-10	2	14	8888*	816	+
Cc1cc(C)n2nc(C(=O)Nc3ccc4c(c3)OCO4)nc2n1	49	-0.0087	19	-2	13	/	/	/
CC(=O)COc1ccc2c3c(c(=O)oc2c1)CCCC3	16	4.9*	30	-1	6	9956*	1048	+
O=C(O)C1CCCN1S(=O)(=O)c1ccc2[nH]c(=O)c(=O)[nH]c2c1 (stereo not given)	-1	0.23	0	-3	4	/	/	/
CNc1nc(SCc2ccccc2)nc(N2CCOCC2)n1	9	11*	1	4	15	24896*	1672	+
CCS(=O)(=O)NCC(c1cccnc1)N1CCN(c2ccccc2F)CC1 (stereo not given)	-10	-0.38	-20	3	12	/	/	/
CCCCN(C)C(=O)c1cn(CC)c2ccc(S(=O)(=O)N(C)C)cc2c1=O	-9	3*	-2	4	-3	5816	1512	i
COc1ccc2c(CSc3nc4nc(C)cc(C)n4n3)cc(=O)oc2c1	10	1.5	22	6	5	/	/	/
SMILES	SF1 activator	D1 mod	RORA act	JNK3 inh	HEK293 NFkB inh	D1 PAM confirm	D1 ag no DA	Isoprot counter
N#Cc1c(-c2cccs2)cc(-c2cccnc2)nc1N	-3	18*	-24	10	7	16780*	1536	+
CCc1cc2c(=O)c(-n3cnc4ccccc43)coc2cc1O	6	0.003	18	-6	21	/	/	/
CC1(C)Cc2noc(N)c2C(C)(C)N1OC(=O)c1ccco1	0	-1	16	-4	11	/	/	/
CCOc1cc(-c2c(C#N)c(N)nc3c2CCCC3C)ccc1O (stereo not given)	6	5.5*	-6	0	-2	8596*	1588	+
Cn1c(=O)[nH]c(=O)c2c1nc(N1CCCC1)n2CC(O)COc1ccccc1 (stereo not given)	-19	/	-2	2	5	/	/	/
O=c1[nH]c2c(s1)C(c1ccco1)C1C3CCC(C3)C1S2 (stereo not given)	-3	26*	-30	/	15	19088*	1756	+
CCc1nc2ccccc2c(C(=O)OC2CCOC2=O)c1C (stereo not given)	8	5.4*	-6	2	8	11292*	1608	+
CCOC(=O)C1CCN(CC(=O)Nc2c(C(=O)OC)[nH]c3cccc(Cl)c23)CC1	8	3.7*	1	2	14	9896*	1640	+
CCNc1nc(C)c2cc(Br)c(=O)n(CC)c2n1	-35	15*	-17	12	32	24012*	1832	+
COc1ccc(-c2nnc3sc(-c4ccco4)nn23)cc1OC	-17	1.4	0	0	11	/	/	/
CC(=O)C(C)Oc1ccc2c3c(c(=O)oc2c1)CCCC3 (stereo not given)	5	7.8*	28	4	6	8432*	/	+
CCCn1c(=O)c(C(=O)NCc2ccc(OC)c(OC)c2)c(O)c2ccccc21	-10	4.5*	22	-2	15	9276*	1736	+
Cc1nc2c3ccccc3n(CC#N)c(=O)n2n1	12	4.7*	-1	9	-3	8580*	/	+
CCCc1nc2oc3c(NCC4CCCO4)ncnc3c2c2c1COC(C)(C)C2 (stereo not given)	9	15*	-6	3	17	19660*	/	+
c1ccc(N=P(c2nc3ccccc3o2)(N2CCOCC2)N2CCOCC2)cc1	20	0.25	8	2	5	/	/	/
